Laboratory results reported in ChEMBL document CHEMBL4346684, “Synthesis and structure-bactericidal activity relationships of non-ketolides: 9-Oxime clarithromycin 11,12-cyclic carbonate featured with three-to eight-atom-length spacers at 3-OH” (Eur J Med Chem, 2019).
In brackets after ≈: the same amount, converted by molar mass.

Assays:
Format in all cases: functional
[1] = test system: Staphylococcus aureus; experiment: Antimicrobial activity against inducibly erythromycin resistant Staphylococcus aureus PU64 expressing i-ermA incubated in CAMHB medium for 20 hrs by two-fold microbroth dilution method; settings: PU64, 20 h
Outline: (§1)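 Purified fresh Staphylococcus isolate at about 5×10^5 CFU/ml final in CAMHB, 35 °C for 20 h. […] Each run included ATCC strains and reference antibiotics as QC, plus an antibiotic-free growth control.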

[2] = test system: Staphylococcus epidermidis; experiment: Antimicrobial activity against Staphylococcus epidermidis E1 incubated in CAMHB medium for 20 hrs by two-fold microbroth dilution method; settings: E1, 20 h
Outline: (§2)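 Clinical isolates and ATCC strains, purified by plate activation and used fresh; inoculum about 5×10^5 CFU/ml final. Grown in CAMHB at 35 °C for 20 h.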

[3] = test system: Staphylococcus aureus; experiment: Antimicrobial activity against constitutively erythromycin resistant Staphylococcus aureus PU20 expressing c-ermC incubated in CAMHB medium for 20 hrs by two-fold microbroth dilution method; settings: PU20, 20 h; outline: as §1
[4] = test system: Streptococcus pneumoniae; experiment: Antimicrobial activity against mef-encoded erythromycin resistant Streptococcus pneumoniae PU09 incubated in CAMHB medium for 20 to 24 hrs by two-fold microbroth dilution method
[5] = test system: Streptococcus pneumoniae; experiment: Antimicrobial activity against constitutively erythromycin resistant Streptococcus pneumoniae PU27 expressing c-erm incubated in CAMHB medium for 20 to 24 hrs by two-fold microbroth dilution method
Outline: (§3)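 Purified fresh Streptococcus isolate at about 5×10^5 CFU/ml final in CAMHB with 5% horse serum, 35 °C for 20–24 h. […] Each run included ATCC strains and reference antibiotics as QC, plus an antibiotic-free growth control.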

[6] = test system: Staphylococcus aureus; experiment: Antimicrobial activity against erythromycin-susceptible Staphylococcus aureus ATCC 29213 incubated in CAMHB medium for 20 hrs by two-fold microbroth dilution method; settings: ATCC 29213, 20 h; outline: as §2
[7] = test system: Staphylococcus aureus; experiment: Antimicrobial activity against inducibly erythromycin-resistant Staphylococcus aureus PU32 expressing i-ermA incubated in CAMHB medium for 20 hrs by two-fold microbroth dilution method; settings: PU32, 20 h; outline: as §1
[8] = test system: Streptococcus pyogenes; experiment: Antimicrobial activity against constitutively erythromycin resistant Streptococcus pyogenes A2 expressing c-erm incubated in CAMHB medium for 20 to 24 hrs by two-fold microbroth dilution method; outline: as §3
[9] = test system: Streptococcus pneumoniae; experiment: Antimicrobial activity against erythromycin-susceptible Streptococcus pneumoniae ATCC 49619 incubated in CAMHB medium for 20 to 24 hrs by two-fold microbroth dilution method
[10] = test system: Streptococcus pyogenes; experiment: Antimicrobial activity against erythromycin-susceptible Streptococcus pyogenes A3 incubated in CAMHB medium for 20 to 24 hrs by two-fold microbroth dilution method
[11] = test system: Staphylococcus aureus; experiment: Bactericidal activity against inducibly erythromycin-resistant and methicillin resistant Staphylococcus aureus PU32 expressing i-ermA assessed as reduction in colony formation incubated in CAMHB medium for 20 hrs followed by 24 hrs subculturing in the medium without test compound
[12] = test system: Haemophilus influenzae; experiment: Ratio of MBC to MIC for azithromycin-susceptible Haemophilus influenzae ATCC 49247
[13] = test system: Haemophilus influenzae; experiment: Antimicrobial activity against azithromycin-susceptible Haemophilus influenzae ATCC 49247 incubated in HTM broth medium for 20 to 24 hrs by two-fold microbroth dilution method
[14] = test system: Streptococcus pneumoniae; experiment: Bactericidal activity against erythromycin-susceptible Streptococcus pneumoniae ATCC 49619 assessed as reduction in colony formation incubated in CAMHB medium for 20 to 24 hrs followed by 24 hrs subculturing in the medium without test compound
[15] = test system: Streptococcus pneumoniae; experiment: Ratio of MBC to MIC for mef-encoded erythromycin resistant Streptococcus pneumoniae PU09
[16] = test system: Staphylococcus aureus; experiment: Antimicrobial activity against inducibly erythromycin-resistant and methicillin resistant Staphylococcus aureus PU32 expressing i-ermA incubated in CAMHB medium for 20 hrs by two-fold microbroth dilution method; settings: PU32, 20 h
Outline: (§4)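 Purified fresh Staphylococcus isolate at about 5×10^5 CFU/ml final in CAMHB, 35 °C for 20 h. Each run included ATCC strains and reference antibiotics as QC, plus an antibiotic-free growth control.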

[17] = test system: Haemophilus influenzae; experiment: Bactericidal activity against azithromycin-susceptible Haemophilus influenzae ATCC 49247 assessed as reduction in colony formation incubated in HTM broth medium for 20 to 24 hrs followed by 24 hrs subculturing in the medium without test compound
[18] = test system: Streptococcus pyogenes; experiment: Bactericidal activity against inducibly erythromycin resistant Streptococcus pyogenes 01-968 expressing i-ermA assessed as reduction in colony formation incubated in CAMHB medium for 20 to 24 hrs followed by 24 hrs subculturing in the medium without test compound
[19] = test system: Staphylococcus aureus; experiment: Antimicrobial activity against constitutively erythromycin resistant and methicillin resistant Staphylococcus aureus PU20 expressing c-ermC incubated in CAMHB medium for 20 hrs by two-fold microbroth dilution method; settings: PU20, 20 h; outline: as §4
[20] = test system: Streptococcus pyogenes; experiment: Ratio of MBC to MIC for inducibly erythromycin resistant Streptococcus pyogenes 01-968 expressing i-ermA
[21] = test system: Streptococcus pneumoniae; experiment: Ratio of MBC to MIC for erythromycin-susceptible Streptococcus pneumoniae ATCC 49619
[22] = test system: Streptococcus pneumoniae; experiment: Bactericidal activity against mef-encoded erythromycin resistant Streptococcus pneumoniae PU09 assessed as reduction in colony formation incubated in CAMHB medium for 20 to 24 hrs followed by 24 hrs subculturing in the medium without test compound
[23] = test system: Streptococcus pyogenes; experiment: Antimicrobial activity against inducibly erythromycin resistant Streptococcus pyogenes 01-968 expressing i-ermA incubated in CAMHB medium for 20 to 24 hrs by two-fold microbroth dilution method

Q: Which results are given for `C=CCO/N=C1\[C@H](C)C[C@@](C)(OC)[C@H](O[C@@H]2O[C@H](C)C[C@H](N(C)C)[C@H]2O)[C@@H](C)[C@H](OCC#Cc2cccnc2N)[C@@H](C)C(=O)O[C@H](CC)[C@@]2(C)OC(=O)O[C@@H]2[C@H]1C`?
A: MIC [1]: 64 mg/L (≈ 79.9 µM); MIC [2]: 256 mg/L (≈ 320 µM); MIC [3]: 256 mg/L (≈ 320 µM); MIC [4]: 8 mg/L (≈ 9.99 µM); MIC [5]: 32 mg/L (≈ 40 µM); MIC [6]: 64 mg/L (≈ 79.9 µM); MIC [7]: 256 mg/L (≈ 320 µM); MIC [8]: 64 mg/L (≈ 79.9 µM); MIC [9]: 4 mg/L (≈ 4.99 µM); MIC [10]: 4 mg/L (≈ 4.99 µM)

Q: Which results are given for `C=CCO/N=C1\[C@H](C)C[C@@](C)(OC)[C@H](O[C@@H]2O[C@H](C)C[C@H](N(C)C)[C@H]2O)[C@@H](C)[C@H](OCC#Cc2ccnc(N)c2)[C@@H](C)C(=O)O[C@H](CC)[C@@]2(C)OC(=O)O[C@@H]2[C@H]1C`?
A: MIC [1]: 256 mg/L (≈ 320 µM); MIC [2]: 256 mg/L (≈ 320 µM); MIC [3]: 256 mg/L (≈ 320 µM); MIC [4]: 8 mg/L (≈ 9.99 µM); MIC [5]: 64 mg/L (≈ 79.9 µM); MIC [6]: 64 mg/L (≈ 79.9 µM); MIC [7]: 256 mg/L (≈ 320 µM); MIC [8]: 128 mg/L (≈ 160 µM); MIC [9]: 4 mg/L (≈ 4.99 µM); MIC [10]: 4 mg/L (≈ 4.99 µM)

Q: How did the MIC [1] turn out when `C=CCO/N=C1\[C@H](C)C[C@@](C)(OC)[C@H](O[C@@H]2O[C@H](C)C[C@H](N(C)C)[C@H]2O)[C@@H](C)[C@H](OCC#Cc2cncnc2)[C@@H](C)C(=O)O[C@H](CC)[C@@]2(C)OC(=O)O[C@@H]2[C@H]1C` was run?
A: 256 mg/L (≈ 325 µM)

Q: And the MIC [2]?
A: 256 mg/L (≈ 325 µM)

Q: And the MIC [3]?
A: 256 mg/L (≈ 325 µM)

Q: What about the MIC [4] of the same molecule?
A: 4 mg/L (≈ 5.08 µM)

Q: What about the MIC [5] of the same molecule?
A: 64 mg/L (≈ 81.3 µM)

Q: And the MIC [6]?
A: 64 mg/L (≈ 81.3 µM)

Q: And the MIC [7]?
A: 128 mg/L (≈ 163 µM)

Q: What about the MIC [8] of the same molecule?
A: 64 mg/L (≈ 81.3 µM)

Q: What about the MIC [9] of the same molecule?
A: 4 mg/L (≈ 5.08 µM)

Q: And the MIC [10]?
A: 4 mg/L (≈ 5.08 µM)

Q: For `CC[C@H]1OC(=O)[C@H](C)[C@@H](OC(=O)CCNC/C=C/c2cccnc2)[C@H](C)[C@@H](O[C@@H]2O[C@H](C)C[C@H](N(C)C)[C@H]2O)[C@](C)(OC)C[C@@H](C)/C(=N\OC)[C@H](C)[C@H]2OC(=O)O[C@@]21C`, which MBC [11] is on record?
A: > 256 mg/L

Q: What about the Ratio [12] of the same molecule?
A: 1

Q: And the MIC [13]?
A: 256 mg/L (≈ 307 µM)

Q: What about the MIC [4] of the same molecule?
A: 2 mg/L (≈ 2.4 µM)

Q: And the MBC [14]?
A: 2 mg/L (≈ 2.4 µM)

Q: What about the Ratio [15] of the same molecule?
A: 1

Q: And the MIC [16]?
A: 128 mg/L (≈ 154 µM)

Q: And the MBC [17]?
A: 256 mg/L (≈ 307 µM)

Q: And the MBC [18]?
A: > 64 mg/L

Q: What about the MIC [19] of the same molecule?
A: > 256 mg/L

Q: And the Ratio [20]?
A: >8

Q: And the Ratio [21]?
A: 2

Q: What about the MBC [22] of the same molecule?
A: 2 mg/L (≈ 2.4 µM)

Q: What about the MIC [23] of the same molecule?
A: 8 mg/L (≈ 9.6 µM)

Q: And the MIC [9]?
A: 1 mg/L (≈ 1.2 µM)

Q: With `CC[C@H]1OC(=O)[C@H](C)[C@@H](OC(=O)NCCCc2cncc(N)c2)[C@H](C)[C@@H](O[C@@H]2O[C@H](C)C[C@H](N(C)C)[C@H]2O)[C@](C)(OC)C[C@@H](C)/C(=N\OC)[C@H](C)[C@H]2OC(=O)O[C@@]21C` as the molecule, how does the Ratio [12] read?
A: 1

Q: And the MIC [13]?
A: 256 mg/L (≈ 311 µM)

Q: And the MIC [4]?
A: 4 mg/L (≈ 4.87 µM)

Q: What about the MBC [14] of the same molecule?
A: 0.5 mg/L (≈ 0.608 µM)

Q: What about the MBC [17] of the same molecule?
A: 256 mg/L (≈ 311 µM)

Q: What about the Ratio [21] of the same molecule?
A: 2

Q: What about the MBC [22] of the same molecule?
A: 8 mg/L (≈ 9.73 µM)

Q: What about the MIC [9] of the same molecule?
A: 0.25 mg/L (≈ 0.304 µM)

Q: Which results are given for `C=CCO/N=C1\[C@H](C)C[C@@](C)(OC)[C@H](O[C@@H]2O[C@H](C)C[C@H](N(C)C)[C@H]2O)[C@@H](C)[C@H](OCC#Cc2cccc(N)n2)[C@@H](C)C(=O)O[C@H](CC)[C@@]2(C)OC(=O)O[C@@H]2[C@H]1C`?
A: MIC [1]: 128 mg/L (≈ 160 µM); MIC [2]: 256 mg/L (≈ 320 µM); MIC [3]: 256 mg/L (≈ 320 µM); MIC [4]: 4 mg/L (≈ 4.99 µM); MIC [5]: 64 mg/L (≈ 79.9 µM); MIC [6]: 64 mg/L (≈ 79.9 µM); MIC [7]: 256 mg/L (≈ 320 µM); MIC [8]: 64 mg/L (≈ 79.9 µM); MIC [9]: 4 mg/L (≈ 4.99 µM); MIC [10]: 4 mg/L (≈ 4.99 µM)

Q: With `CC[C@H]1OC(=O)[C@H](C)[C@@H](O[C@H]2C[C@@](C)(OC)[C@@H](O)[C@H](C)O2)[C@H](C)[C@@H](O[C@@H]2O[C@H](C)C[C@H](N(C)C)[C@H]2O)[C@](C)(O)C[C@@H](C)CN(C)[C@H](C)[C@@H](O)[C@]1(C)O` [AZITHROMYCIN] as the molecule, how does the MIC [1] read?
A: > 256 mg/L

Q: And the MIC [2]?
A: > 256 mg/L

Q: What about the MIC [3] of the same molecule?
A: > 256 mg/L

Q: What about the MIC [4] of the same molecule?
A: 16 mg/L (≈ 21.4 µM)

Q: What about the MIC [5] of the same molecule?
A: 64 mg/L (≈ 85.4 µM)

Q: What about the MIC [6] of the same molecule?
A: 2 mg/L (≈ 2.67 µM)

Q: And the MIC [7]?
A: > 256 mg/L

Q: And the MIC [8]?
A: 128 mg/L (≈ 171 µM)

Q: What about the MIC [9] of the same molecule?
A: 0.25 mg/L (≈ 0.334 µM)

Q: What about the MIC [10] of the same molecule?
A: 0.25 mg/L (≈ 0.334 µM)
